From ChEMBL document CHEMBL4828740, “Discovery of Quinoxaline-Based P1-P3 Macrocyclic NS3/4A Protease Inhibitors with Potent Activity against Drug-Resistant Hepatitis C Virus Variants” (J Med Chem, 2021) come the findings set out here.

Structures are written as SMILES.

In data set [1] the target is T1, Hepatitis C virus serine protease, NS3/NS4A (Hepatitis C virus, UniProt A3EZI9+D2K2A8). Put plainly: Inhibition of HCV GT-3a NS3/4a protease using Ac-DE-D(Edans)-EE-Abu-c-[COO]-AS-K(Dabcy1)-NH2 preincubated for 1 hr followed by substrate addition. Format: protein-complex assay, Hepatitis C virus subtype 3a.
Data set [2] in a line: Clearance in Sprague-Dawley rat at 5 mg/kg, iv measured after 0.25 to 24 hrs by LC-MS/MS analysis. Format: ADME, organism-based. Particulars: in vivo, time 0.25-24 hrs.
Data set [3] is described as follows: AUC(0 to 24 hrs) in Sprague-Dawley rat at 5 mg/kg, iv measured after 0.25 to 24 hrs by LC-MS/MS analysis. Type of data set: ADME, organism-based. Also on record: route intravenous, dose 5 mg/kg, time 0.25-24 hrs. Conditions: in vivo.
The test system of data set [4] is Hepatitis C virus. Put plainly: Antiviral activity against HCV genotype 3a infected in human Huh7.5 cells incubated for 72 hrs by luciferase assay. Particulars: subtype 3a, Huh7.5, 72 h. Type of data set: functional, organism-based, Hepacivirus hominis. The gist of the method: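 Huh7.5 cells stably harboring the GT-3a replicon S52/SG-Feo SHI, seeded at 8,000 cells/well. Cells lysed in 1X Passive Lysis Buffer and luciferase activity measured. EC50 taken from drug inhibition curves.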

Data set [5] is described as follows: Tmax in Sprague-Dawley rat at 10 mg/kg, po measured after 0.25 to 24 hrs by LC-MS/MS analysis. Format: ADME, organism-based. Particulars: in vivo, time 0.25-24 hrs.
The nature of data set [6]: Oral bioavailability in Sprague-Dawley rat at 10 mg/kg measured after 0.25 to 24 hrs by LC-MS/MS analysis. Type of data set: ADME, organism-based. Conditions: in vivo, time 0.25-24 hrs.
Data set [7] can be described thus: Volume of distribution at steady state in Sprague-Dawley rat at 5 mg/kg, iv measured after 0.25 to 24 hrs by LC-MS/MS analysis. Type of data set: ADME, organism-based. Particulars: in vivo, time 0.25-24 hrs, read-out: Vdss.
Data set [8] relates to Hepatitis C virus. The data set is described as follows: Antiviral activity against HCV genotype 1b harboring D168A mutant infected in human Huh7 cells incubated for 96 hrs by luciferase assay. Format: functional, organism-based, Hepacivirus hominis. Particulars: subtype 1b, Huh-7, 96 h. In outline: (§1)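 Con1 (GT-1b) luciferase reporter replicon carrying the H77 (GT-1a) NS3 protease region, with the mutation introduced by megaprimer site-directed mutagenesis. Cured Huh7 cells were grown in DMEM with 10% heat-inactivated FBS and 0.1 mM non-essential amino acids, electroporated with replicon RNA transcripts, and kept with serially diluted inhibitor. EC50 was taken directly from the inhibition curves.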

The target of data set [9] is T1, Hepatitis C virus serine protease, NS3/NS4A. Put plainly: Inhibition of HCV GT-1a NS3/4a protease using Ac-DE-D(Edans)-EE-Abu-c-[COO]-AS-K(Dabcy1)-NH2 preincubated for 1 hr followed by substrate addition. Format: protein complex, Hepatitis C virus subtype 1a.
A short description of data set [10]: Half life in Sprague-Dawley rat at 5 mg/kg, iv measured after 0.25 to 24 hrs by LC-MS/MS analysis. Format: ADME, organism-based. Particulars: in vivo, time 0.25-24 hrs.
For data set [11], the system named is Hepatitis C virus. The data set is described as follows: Antiviral activity against HCV genotype 1b infected in human Huh7 cells incubated for 96 hrs by luciferase assay. Format: functional, organism-based, Hepacivirus hominis. Conditions: Huh-7, 96 h. In outline:
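Con1 (GT-1b) luciferase reporter replicon carrying the H77 (GT-1a) NS3 protease region, either WT or with A156T or D168A introduced by megaprimer mutagenesis. Cured Huh7 cells grown in DMEM with 10% heat-inactivated FBS and 0.1 mM non-essential amino acids. Cells electroporated with replicon RNA and kept with serially diluted inhibitor.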

Data set [12] is described as follows: Cmax in Sprague-Dawley rat at 10 mg/kg, po measured after 0.25 to 24 hrs by LC-MS/MS analysis. More on the design: route oral, time 0.25-24 hrs, dose 10 mg/kg. Particulars: in vivo. Format: ADME, organism-based.
Data set [13] in a line: Half life in Sprague-Dawley rat at 10 mg/kg, po measured after 0.25 to 24 hrs by LC-MS/MS analysis. Particulars: in vivo, time 0.25-24 hrs. Type of data set: ADME, organism-based.
Data set [14] has as its system Hepatitis C virus. The data set is described as follows: Antiviral activity against HCV genotype 1b harboring A156T mutant infected in human Huh7 cells incubated for 96 hrs by luciferase assay. Format: functional, organism-based, Hepacivirus hominis. Particulars: subtype 1b, Huh-7, 96 h. In outline:
as §1

Turning to `COc1ccc2nc(C)c(O[C@@H]3C[C@H]4C(=O)N[C@]5(C(=O)NS(=O)(=O)C6(C)CC6)C[C@H]5/C=C/CCCCC[C@H](NC(=O)OC5(C(F)(F)F)CCCC5)C(=O)N4C3)nc2c1`, the Ki (in general, the dissociation constant of the complex between target and ligand, obtained from inhibition or displacement) in data set [1] was determined as 104 nM; in data set [9], 1.3 nM. For the same compound, the clearance (as a rule, a measure of how efficiently the substance is removed, as volume per time) in data set [2] was 37 mL/min/kg. Moreover, in data set [3], the AUC(0-t) (as a rule, the area under the concentration-time curve up to a stated or last time point) amounted to 2.7 µM·h. Besides, the 50% effective concentration (EC50) (commonly the midpoint of the concentration-response curve) in the data set on Hepatitis C virus [4] worked out at 130 nM; in the data set with Hepatitis C virus [8], 20 nM; in the data set on Hepatitis C virus [11] it was 0.3 nM; with Hepatitis C virus [14], 6.2 nM. The Tmax (usually the time from dosing to the highest level) in [5] was found to be 3 h. In [6], the bioavailability – broadly, the share of a dose that reaches the circulation, judged against a reference dose that is usually intravenous – was found to be 11%. Besides, in data set [7], the Vd worked out at 3.9 L/kg. For the same compound, the half-life (usually the time in which the quantity being followed falls by half) is 318 min in data set [10] and 294 min in [13]. The peak level in data set [12] (Cmax) was 110 nM.

Regarding `COc1ccc2nc(C)c(O[C@@H]3C[C@H]4C(=O)N[C@]5(C(=O)NS(=O)(=O)C6(C)CC6)C[C@H]5/C=C/CCCCC[C@H](NC(=O)OC(C)(C)C)C(=O)N4C3)nc2c1`, the Ki was 119 nM in data set [1] and 3.6 nM in data set [9]. This compound also returned a clearance in data set [2] of 51 mL/min/kg. Further, the exposure AUC(0-t) in [3] was 2.2 µM·h. Further, the EC50 stood at 300 nM with Hepatitis C virus [4], 2.2 nM in the data set with Hepatitis C virus [8], 0.6 nM in the data set on Hepatitis C virus [11] and 2.1 nM in the data set on Hepatitis C virus [14]. Besides, in [5], the Tmax came out at 1.4 h. The compound also had a bioavailability in data set [6] of 10%. In data set [7], the Vd came to 3.5 L/kg. The results for the half-life in [10] and in data set [13] were 312 min and 180 min, respectively. Moreover, the Cmax (usually the peak of the concentration-time curve) in data set [12] came out at 180 nM.
